Results pooled from the literature.
Each line is one published result; the experiments were not run side by side.
BACE1: Beta-secretase 1 (BACE1, Homo sapiens, UniProt P56817)
HLA class I histocompatibility antigen, A alpha chain: HLA class I histocompatibility antigen, A alpha chain (Homo sapiens, UniProt P04439)
Htr2c: 5-hydroxytryptamine receptor 2C (Htr2c, Mus musculus, UniProt P34968)

For `C=CCOc1ccc(C(=O)/C=C/c2cccc(F)c2)c(OS(=O)(=O)c2ccc(OC)cc2)c1I`, the IC50 was 21600 nM (BACE1; enzyme activity, inhibitor, fluorescence).
For `CC(C)C[C@H](NC(=O)[C@@H](NC(=O)[C@H](CCCCN)NC(=O)[C@H](CC(=O)O)NC(=O)[C@H](Cc1ccc(O)cc1)NC(=O)[C@H](C)NC(=O)[C@@H](N)CCCNC(=N)N)[C@@H](C)O)C(=O)N[C@@H](Cc1ccc(O)cc1)C(=O)N[C@@H](Cc1ccccc1)C(=O)O`, the IC50 was 15 nM (HLA class I histocompatibility antigen, A alpha chain; cell-free assay).
The EC50 of `COc1cc(CCN)c(OC)cc1Br` is reported as 4.27 nM (Htr2c; G protein activation, agonist, BRET).
The IC50 of `C=CCOc1ccc(C(=O)/C=C/c2ccc(OC)cc2)c(OS(C)(=O)=O)c1I` is reported as 48100 nM (BACE1; enzyme activity, inhibitor, fluorescence).
The EC50 of `CCCC[C@H](NC(C)=O)C(=O)N[C@H]1CC(=O)NCCCC[C@@H](C(=O)N2CCC[C@@H]2C(=O)N[C@@H](C(=O)N2CCC[C@@H]2C(N)=O)C(C)C)NC(=O)[C@H](Cc2c[nH]c3ccccc23)NC(=O)[C@H](CCCNC(=N)N)NC(=O)[C@@H](Cc2ccccc2)NC(=O)[C@@H]2CCCN2C1=O` is reported as 0.407 nM (Melanocyte-stimulating hormone receptor (MC1R, Homo sapiens, UniProt Q01726); cAMP, agonist).
`COc1cc(CCN)c(OC)cc1C#N` gave an EC50 of 200 nM (Htr2c; G protein activation, agonist, BRET).
`CC(C)C[C@H](NC(=O)[C@@H]1CCCN1C(=O)[C@H](Cc1c[nH]c2ccccc12)NC(=O)[C@H](CC(=O)O)NC(=O)[C@H](Cc1ccc(O)cc1)NC(=O)[C@@H](NC(=O)[C@@H](N)Cc1ccc(O)cc1)C(C)C)C(=O)N[C@H](C(=O)N[C@@H](Cc1ccccc1)C(=O)O)[C@@H](C)O` gave an IC50 of 21500 nM (HLA class I histocompatibility antigen, A alpha chain; cell-free assay).
`CCN(CC)C(=O)[C@@H]1C=C2c3cccc4[nH]cc(c34)C[C@H]2N(C)C1` gave an EC50 of 1.58 nM (D(2) dopamine receptor (DRD2, Homo sapiens, UniProt P14416); G protein activation, agonist, BRET).
